Experimental data as given in ChEMBL document CHEMBL1126066, “Biological activities and quantitative structure-activity relationships of spiro[imidazolidine-4,4'(1'H)-quinazoline]-2,2',5(3'H)-triones as aldose reductase inhibitors” (J Med Chem, 1992).
Several values for one entry are separate records, joined by “and”; a condition that tells them apart may be missing. Equal values may be shown once.

How the values were obtained:
[1] = tested on: Rattus norvegicus; experiment: In vivo inhibition of polyol accumulation in the sciatic nerve of galactosemic rats, activity is measured as polyol contents; type: functional, organism-based
Method in brief: (§1)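 Male Wistar rats (SIC, 4 weeks old), three per group, had free access to water and a 20% galactose diet containing the compound for 6 days. Galactose-only and standard-diet groups served as controls. Rats were bled under ether anesthesia on day 7. Sciatic nerve polyol was measured by a modified Dvornik assay. % inhibition = (galactose control − treated)/(galactose control − normal) × 100. Student's t-test was used.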

[2] = tested on: Rattus norvegicus; experiment: In vivo inhibition of polyol accumulation in the sciatic nerve of galactosemic rats, activity is expressed as percent inhibition of poloyl accumulation.; type: functional; set-up: concentration or dose not given beside the values; method in brief: as §1
[3] = tested on: Rattus norvegicus; experiment: Compound was evaluated in vivo for percent inhibition of polyol accumulation at a dose of 15 mg/kg per day; type: functional
Method in brief: (§2)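 Galactosemic male Wistar rats (4 weeks old, n = 3) received the compound in a 20% galactose diet for 6 days and were killed on day 7. Sciatic nerve or lens polyol was measured by a modified Dvornik assay. Mean % inhibition = (galactose control − treated)/(galactose control − normal control) × 100.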

[4] = tested on: Rattus norvegicus; experiment: Compound was evaluated in vivo for polyol content in lens of galactosemic rats at a dose of 3 mg/kg per day.
[5] = tested on: Rattus norvegicus; experiment: Compound was evaluated in vivo for […] at a dose of 90 mg/kg per day.; type: functional, organism-based
[6] = tested on: Rattus norvegicus; experiment: Compound was evaluated in vivo for 50% inhibition of enzymatic activity of partially purified AR from male rabbit sciatic nerve at a dose of 90 mg/kg per day.; type: functional, organism-based; method in brief: as §1
[7] = tested on: Rattus norvegicus; experiment: Compound was evaluated in vivo for 50% inhibition of polyol accumulation in rat sciatic nerve at a dose of 3 mg/kg per day.
[8] = tested on: Rattus norvegicus; experiment: Compound was evaluated in vivo for inhibition of polyol accumulation in rat at a dose of 15 mg/kg per day.
[9] = tested on: Rattus norvegicus; experiment: Compound was evaluated in vivo for […] at a dose of 15 mg/kg per day.; type: functional, organism-based; details: Sciatic nerve; method in brief: as §1
[10] = tested on: Rattus norvegicus; experiment: Compound was evaluated in vivo for percent inhibition of polyol accumulation at a dose of 3 mg/kg per day.; type: functional; method in brief: as §2

SMILES | polyol content [1] [µmol/g] | Inhibition [2] [%] | further results
CCOC(=O)c1ccc2c(c1)C1(NC(=O)NC1=O)N(C)C(=O)N2 (stereo not drawn) | 11.1 | 22.2 | 
COc1ccc2c(c1)NC(=O)N(C)C21NC(=O)NC1=O (stereo not drawn) | 9.8 | 21 | 
CN1C(=O)Nc2ccc([N+](=O)[O-])c(Cl)c2C12NC(=O)NC2=O (stereo not drawn) | 11.5 | 0 | 
CN1C(=O)Nc2cc(Cl)c(Cl)cc2C12NC(=O)NC2=O (stereo not drawn) | 7.5 | 52.9 | 
COc1c(Cl)cc2c(c1Cl)NC(=O)N(C)C21NC(=O)NC1=O (stereo not drawn) | 8.4 | 37.5 | 
CN1C(=O)Nc2ccc(OC(=O)/C=C/c3ccccc3)cc2C12NC(=O)NC2=O (stereo not drawn) | 10.4 | 29.3 | 
CN1C(=O)Nc2ccc(F)cc2[C@@]12NC(=O)NC2=O | 6.6 | 61 | 
CN1C(=O)Nc2c([N+](=O)[O-])cc(Cl)cc2C12NC(=O)NC2=O (stereo not drawn) | 8 | 29.2 | 
NN1C(=O)Nc2ccccc2C12NC(=O)NC2=O (stereo not drawn) | 11.3 | 12.2 | 
CN1C(=O)Nc2c(F)cccc2C12NC(=O)NC2=O (stereo not drawn) | 9.5 | 29.9 | 
CN1C(=O)Nc2c(cc(F)c(F)c2F)C12NC(=O)NC2=O (stereo not drawn) | 9.5 | 29.9 | 
CN1C(=O)Nc2c(N)cc(Cl)cc2C12NC(=O)NC2=O (stereo not drawn) | 7 | 44.6 | 
COc1cc2c(cc1Cl)C1(NC(=O)NC1=O)N(C)C(=O)N2 (stereo not drawn) | 8.3 | 24.6 | 
CN1C(=O)Nc2ccc(Cl)cc2C12NC(=O)NC2=O (stereo not drawn) | 6.7 | 68 | 
CN1C(=O)Nc2ccc(Cl)cc2[C@]12NC(=O)NC2=O | 10.7 | 26.3 | 
CN1C(=O)Nc2cc(Cl)ccc2C12NC(=O)NC2=O (stereo not drawn) | 11.4 | 22.3 | 
CCN1C(=O)Nc2ccccc2C12NC(=O)NC2=O (stereo not drawn) | 9.6 | 19.5 | 
CN1C(=O)N(C)C2(NC(=O)NC2=O)c2ccccc21 (stereo not drawn) | 9.2 | 28.4 | 
Cc1ccc2c(c1)NC(=O)N(C)C21NC(=O)NC1=O (stereo not drawn) | 8.4 | 37.5 | 
CN1C(=O)Nc2cc(Cl)c([N+](=O)[O-])cc2C12NC(=O)NC2=O (stereo not drawn) | 10.6 | 7.7 | 
Cc1cccc2c1C1(NC(=O)NC1=O)N(C)C(=O)N2 (stereo not drawn) | 9.2 | 27.5 | 

SMILES | polyol content [1] [µmol/g] | Inhibition [2] [%] | further results
CN1C(=O)Nc2ccc([N+](=O)[O-])cc2C12NC(=O)NC2=O (stereo not drawn) | 12.1 | 15.5 | 
CN1C(=O)Nc2ccc(Br)cc2C12NC(=O)NC2=O (stereo not drawn) | 5.6 | 74.7 | 
CN1C(=O)Nc2ccccc2[C@@]12NC(=O)NC2=O | 8.4 | 39 | 
CN1C(=O)Nc2ccc(OC(=O)c3ccccc3)cc2C12NC(=O)NC2=O (stereo not drawn) | 10.5 | 12.3 | 
O=C1NC(=O)C2(N1)NC(=O)Nc1ccccc12 (stereo not drawn) | 10.7 | 15.1 | 
CN1C(=O)Nc2cc([N+](=O)[O-])ccc2C12NC(=O)NC2=O (stereo not drawn) | 10.3 | 11.5 | 
CN1C(=O)Nc2ccccc2C12NC(=O)NC2=O (stereo not drawn) | 8.8 | 32.5 | 
CN1C(=O)Nc2ccc(F)cc2C12NC(=O)NC2=O (stereo not drawn) | 6.7 | 58.7 | 
CN1C(=O)Nc2c([N+](=O)[O-])cc([N+](=O)[O-])cc2C12NC(=O)NC2=O (stereo not drawn) | 10.1 | 14.1 | 
Cc1cc2c(cc1Cl)C1(NC(=O)NC1=O)N(C)C(=O)N2 (stereo not drawn) | 6.8 | 58 | 
O=C1NC(=O)[C@@]2(CCOc3ccc(F)cc32)N1 [SORBINIL] |  |  | inhibition in vivo at 15 mg/kg/day [3]: 90.2%
CN1C(=O)Nc2ccc(Cl)cc2[C@@]12NC(=O)NC2=O | 3.4 | 100 | polyol content [4]: 58.9 µmol/g; polyol content [5]: 42.4 µmol/g; polyol content [6]: 2.8 µmol/g; polyol content [7]: 7.5 µmol/g; polyol content [8]: 59.2 µmol/g; polyol content [9]: 4.8 µmol/g; Inhibition [10]: 23.4% and 0%
CN1C(=O)Nc2cccc(Cl)c2C12NC(=O)NC2=O (stereo not drawn) | 11.9 | 17.5 | 
COc1ccc2c(c1)C1(NC(=O)NC1=O)N(C)C(=O)N2 (stereo not drawn) | 10.4 | 13.6 | 
Cc1ccc2c(c1)C1(NC(=O)NC1=O)N(C)C(=O)N2 (stereo not drawn) | 9 | 30.9 | 
CN1C(=O)Nc2c(Cl)cc(Cl)cc2C12NC(=O)NC2=O (stereo not drawn) | 5.8 | 63.1 | 
CC(C)CN1C(=O)N(C)C2(NC(=O)NC2=O)c2ccccc21 (stereo not drawn) | 8.1 | 27.7 | 
CN1C(=O)Nc2cc(N3CCOCC3)c([N+](=O)[O-])cc2C12NC(=O)NC2=O (stereo not drawn) | 10.4 | 10.3 | 
CN1C(=O)Nc2cc3c(cc2C12NC(=O)NC2=O)OCO3 (stereo not drawn) | 9.2 | 28.4 | 
CN1C(=O)Nc2ccc(F)cc2[C@]12NC(=O)NC2=O | 12.1 | 15.5 | 
